Bioassay records (PubChem)
UBC13 inh = human UBC13 polyubiquitination inhibition | P61088 | UBC13 polyubiquitin chain formation, TR-FRET | inhibition, % at 20 µM | 330,000 compounds, 0.47% hits | AID 485273; in the data active means inhibition above about 45%, passing the limit was not always enough
Target sequence (P61088 whole entry, looked up): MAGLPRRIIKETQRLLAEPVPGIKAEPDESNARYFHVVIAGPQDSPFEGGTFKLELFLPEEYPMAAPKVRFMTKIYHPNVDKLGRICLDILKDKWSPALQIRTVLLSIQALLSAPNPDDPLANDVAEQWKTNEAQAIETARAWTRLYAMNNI
SENP7 inh = blocks the human protease SENP7; AID 434973; 330,000 compounds, 1.5% hits; recombinant SENP7, Z-RLRGG-aminoluciferin luminescence, 40 min; inhibition, % at 5 µM; Q9BQF6;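 active means inhibition above about 50% at the single test dose, limit read from the data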;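 further: plate controls were DMSO with enzyme for no effect and no enzyme buffer wells for full effect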
SENP6 inh = blocks the human protease SENP6 | Recombinant SENP6 catalytic domain, aminoluciferin luminescence | Q9GZR1 | 330,000 compounds, 1.8% hits | inhibition, % at 10 µM | AID 2599;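 active means inhibition above about 50% at the single tested dose, limit read from the data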;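 further: plate controls were DMSO wells with enzyme for no effect and DMSO wells lacking enzyme for full effect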
SENP8 block-1 = blocks the human protease SENP8; Q96LD8; purified SENP8, Z-RLRGG-aminoluciferin cleavage, luminescence; inhibition, % at 10 µM; 330,000 compounds, 1.2% hits; in the data active means inhibition above about 50%
Target sequence (Q96LD8 whole entry, looked up): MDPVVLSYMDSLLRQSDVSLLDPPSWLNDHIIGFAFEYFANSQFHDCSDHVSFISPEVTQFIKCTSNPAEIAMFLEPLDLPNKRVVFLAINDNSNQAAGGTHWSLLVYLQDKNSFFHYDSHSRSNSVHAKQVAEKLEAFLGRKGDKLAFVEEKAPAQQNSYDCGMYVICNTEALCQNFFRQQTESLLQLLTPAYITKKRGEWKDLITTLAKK
SENP8 block-2 = inhibitors of human SENP8 protease; Q96LD8; recombinant SENP8, Nedd8 substrate fluorescence; inhibition, % at 20 µM; 360,000 compounds, 0.64% hits; AID 602440; in the data active means inhibition mostly above about 40%, no sharp cut-off; inactive means mostly below about 27%
Apaf1 inhib = human Apaf-1 inhibition; O14727; reconstituted apoptosome caspase-3 activity, DEVD-Rh110 fluorescence; inhibition, % at 20 µM; 330,000 compounds, 0.71% hits; active means inhibition of at least 40% at 20 µM;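 further: plate controls were DMSO wells for no effect and DEVD-CHO caspase inhibitor wells for full effect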
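Material: biochemical Apaf-1 apoptosome reconstitution. Medium: Hepes buffer, pH 7.5. Also added: cytochrome c activation, bis-DEVD rhodamine 110 substrate. Timing: 30 min compound preincubation, 50 min activation, room temperature. Measured by: rhodamine 110 fluorescence at Ex 480/Em 540 nm.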
SENP8 conf = human SENP8 inhibition, confirmed; 6,200 compounds, 40% hits; shares compounds with SENP7 inh; inhibition, % at 12.5 µM; AID 488912; Recombinant SENP8, Z-RLRGG-aminoluciferin luminescence, 60 min;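 active means mean inhibition across replicates above about 50%, limit read from the data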
SENP6 conf = human SENP6 inhibition, confirmed | inhibition, % at 12.5 µM | recombinant SENP6, Z-RLRGG-aminoluciferin luminescence | shares compounds with SENP7 inh | AID 488915 | 6,200 compounds, 58% hits
SENP7 conf = confirmation of human SENP7 protease inhibitors. recombinant SENP7, Z-RLRGG-aminoluciferin luminescence, 40 min. shares compounds with SENP7 inh. inhibition, % at 12.5 µM. 6,200 compounds, 69% hits
Casp3 select = selectivity test for SENP inhibitors: human caspase-3 inhibition; shares compounds with SENP7 inh; purified caspase-3, Z-DEVD-aminoluciferin luminescence, 60 min; inhibition, % at 12.5 µM; 6,200 compounds, 60% hits;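 active means mean inhibition above about 50%, limit read from the data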;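 further: plate controls were enzyme with DMSO for no effect and wells without caspase-3 for full effect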
Target sequence (P42574 28-227 limits assumed): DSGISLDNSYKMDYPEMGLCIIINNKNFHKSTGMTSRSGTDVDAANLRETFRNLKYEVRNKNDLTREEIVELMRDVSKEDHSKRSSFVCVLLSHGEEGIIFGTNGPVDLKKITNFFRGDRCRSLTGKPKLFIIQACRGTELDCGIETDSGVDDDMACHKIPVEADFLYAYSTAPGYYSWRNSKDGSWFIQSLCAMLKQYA
Luc interf = interferes with luciferase luminescence in SENP counter-screen; 6,200 compounds, 39% hits; shares compounds with SENP7 inh; Pre-incubated SENP8/Z-RLRGG-aminoluciferin, luciferase luminescence interference; inhibition, % at 12.5 µM;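 active means mean inhibition above about 50% when retested at one dose, limit read from the data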;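 further: plate controls were DMSO wells with completed reaction for no effect and substrate without enzyme for full effect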
The depositor's hits bear a star; i = inactive; ? = inconclusive; / = no result shown. An excerpt weighted towards active compounds, which were near 3% of everything screened.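 How the source made its calls, unless noted: active means mean inhibition above about 50% in the one-dose retest (limit read from the data); inactive means the rest.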

SMILES	UBC13 inh	SENP7 inh	SENP6 inh	SENP8 block-1	SENP8 block-2	Apaf1 inhib	SENP8 conf	SENP6 conf	SENP7 conf	Casp3 select	Luc interf
O=C1NCCN/C1=C\C(=O)c1ccc(Cl)cc1	0	-7	-41	-2	23	-4	/	/	/	/	/
O=C(Nc1ccc(F)cc1)Oc1ccc[nH]c1=O	2	53*	43	-4	27	9	4	5	22	19	21
Cc1ccc(Cc2cnc(NC(=O)c3cccs3)s2)cc1	20	0	1	-19	-39	12	/	/	/	/	/
CC(c1ccco1)N(C(=O)COc1ccc(Cl)cc1)c1ccccn1 (centres undefined)	3	2	50*	18	-5	0	30	22	18	53*	51*
CC(=O)c1sc(NC(=O)c2c(F)cccc2F)nc1C	-6	2	-12	-8	8	-12	/	/	/	/	/
CCOC(=O)c1cnc(SCC(=O)c2ccccc2)nc1N	4	78*	81*	56*	12	-6	14	23	28	26	31
CCN1C(=NCCc2ccccn2)N[C@@H](c2cccc(C(F)(F)F)c2)C(C(=O)OC)=C1C	14	1	-5	4	0	-114	/	/	/	/	/
CC(C)C(=O)Nc1ccc(-c2nnc(-c3ccccc3)o2)cc1	11	76*	61*	58*	-311	3	12	13	19	22	7
COc1cccc(C(=O)NC2(C(F)(F)F)N=C3SCCN3C2=O)c1 (centres undefined)	13	2	0	1	4	0	/	/	/	/	/
CCCCOc1ccc(C(=O)N2CCCCCC2)cc1	-8	-8	18	-7	20	9	/	/	/	/	/
Cc1ccc(N(CC(=O)Nc2ccc(Br)c(C)c2)S(=O)(=O)c2c(C)[nH]c(=O)[nH]c2=O)cc1	-15	12	-3	-8	3	3	/	/	/	/	/
CN(C)S(=O)(=O)c1cccc(C(=O)N=C2N=C3C=CC(Cl)=CN3Cc3ccccc32)c1	?	89*	91*	69*	11	-13	12	15	42	67*	20
Cn1c(C(=O)NN)cc2cc(Oc3ccccc3)ccc21	3	2	-34	-4	-148	8	/	/	/	/	/
CCOc1ccc2nc(N3CCCCCC3)sc2c1	12	62*	55*	37	2	10	51*	55*	84*	50*	57*
Cc1oncc1C(=O)Nc1cccc2ccccc12	0	0	5	1	7	-1	/	/	/	/	/
c1ccc(-c2cc(-c3nc(-c4ccccn4)no3)c3ccccc3n2)cc1	26	7	0	2	-290	17	/	/	/	/	/
N/C(=N\OC(=O)c1ccc(=O)n(Cc2ccccc2)c1)c1ccccn1	-12	-8	-10	-6	0	4	/	/	/	/	/
C#CCOCCOCCOCCNc1nc(N2CCN(C(=O)C([C@@H](C)CC)n3cc(C(N)CO)nn3)CC2)nc(N2CCN(C(=O)[C@H](CCC(=O)O)n3cc(C(N)Cc4ccc(O)cc4)nn3)CC2)n1 (some centres undefined)	-10	-2	-11	4	/	-2	/	/	/	/	/
CN(N=Cc1ccc([N+](=O)[O-])cc1)c1ccccn1	/	/	/	/	29	/	/	/	/	/	/
CCNC(=O)C1(C)CCCN(C(=O)c2nc(C)oc2C)C1 (centres undefined)	/	/	/	/	17	/	/	/	/	/	/
COc1ccc(S(=O)(=O)NCCC(=O)N2CCCC2)cc1N(C)S(C)(=O)=O	-3	-6	27	4	14	3	/	/	/	/	/
COc1cccc(OCc2nc3ccccc3[nH]2)c1	5	74*	67*	65*	25	14	73*	72*	93*	86*	75*
CC(C)c1ccc(/C=C2\SC(=S)N(CC(=O)NCCCN3CCOCC3)C2=O)cc1	12	1	37	22	24	22	/	/	/	/	/
Cc1cccc(CS(=O)(=O)Cc2ccc(C(=O)NC3CCCCC3)o2)c1	-1	-9	-12	-5	-10	7	/	/	/	/	/
CCN(CC)c1ccc(NC(=O)COC(=O)c2cccs2)cc1	4	56*	53*	23	6	2	29	26	62*	47	3
SMILES	UBC13 inh	SENP7 inh	SENP6 inh	SENP8 block-1	SENP8 block-2	Apaf1 inhib	SENP8 conf	SENP6 conf	SENP7 conf	Casp3 select	Luc interf
Cc1cc(C(=O)N/N=C\c2cc(C(C)(C)C)ccc2O)n[nH]1	2	-3	7	9	-3	19	/	/	/	/	/
Cc1cc(NS(=O)(=O)c2ccc(NC(=O)Nc3ccccc3)cc2)no1	-8	33	54*	23	20	4	34	30	67*	69*	30
c1ccc2c(c1)CCN(c1nc3cc4c(cc3s1)OCCO4)C2	6	99*	97*	96*	-340	23	98*	99*	102*	97*	83*
COc1cc(NC(=O)/C=C/c2ccccc2[N+](=O)[O-])cc(OC)c1	-3	63*	73*	55*	14	-1	11	8	-3	0	0
C[C@H]1CN([C@@H](C)CO)C(=O)Cc2cc(NS(=O)(=O)c3cccs3)ccc2O[C@H]1CN(C)S(=O)(=O)c1cn(C)cn1	-6	2	-26	-15	-3	11	/	/	/	/	/
O=C(N/N=C/c1cccnc1)C1CC1(c1ccccc1)c1ccccc1 (centres undefined)	0	-7	-22	4	-2	1	/	/	/	/	/
Cc1cccc(/C=N/NC(=O)c2cc(-c3cccnc3)nc3c2c(C)nn3-c2ccccc2)c1	-3	77*	14	-9	-171	14	4	-5	-5	-5	-3
O=C(Nc1cc([N+](=O)[O-])ccc1O)c1cccc([N+](=O)[O-])c1	-12	67*	83*	69*	29	-7	85*	83*	97*	86*	70*
Cc1cccc2c(N=Nc3ccccc3)c(O)[nH]c12	-13	54*	-3	-9	19	8	12	13	35	12	7
Cc1[nH]n(C(N)=S)c(=O)c1N=Nc1cccc([N+](=O)[O-])c1C	-11	71*	96*	88*	39	-3	96*	95*	102*	92*	88*
CN(C)c1ccc(/C=C/CNC[C@H]2O[C@@H](n3ccc(N)nc3=O)[C@H](O)[C@@H]2O)cc1	/	/	/	/	-60	/	/	/	/	/	/
Cc1ccc(NC(=S)c2nc3ccccc3[nH]2)cc1	-25	55*	79*	57*	17	7	71*	78*	95*	60*	42
CC(C)Cc1csc(NC(=O)c2ccc(Cl)cc2)c1C(=O)O	-19	22	94*	91*	-64	21	95*	97*	99*	87*	76*
